Experimental findings from ChEMBL document CHEMBL1158847, “Litebamine N-homologues: preparation and anti-acetylcholinesterase activity” (J Nat Prod, 1998) are described below.

pIC50: −log10 of the molar value.

Test system in one assay: not listed separately
Briefly: Antiplatelet activity against rabbit platelets assessed as inhibition of arachidonic acid-induced thromboxane B2 formation at 15 uM. The following applies: Oryctolagus cuniculus, Platelet. It counts as functional.
For the molecule `COc1cc2c(ccc3c4c(c(O)c(OC)c32)CN(C)CC4)cc1O` [LITEBAMINE], the inhibition at 15 µM was 77%.

For the next assay, the target named is Acetylcholinesterase (Electrophorus electricus, UniProt O42275). Briefly: Inhibition of electric eel AChE by colorimetric method.
Chain of Acetylcholinesterase (O42275 whole entry): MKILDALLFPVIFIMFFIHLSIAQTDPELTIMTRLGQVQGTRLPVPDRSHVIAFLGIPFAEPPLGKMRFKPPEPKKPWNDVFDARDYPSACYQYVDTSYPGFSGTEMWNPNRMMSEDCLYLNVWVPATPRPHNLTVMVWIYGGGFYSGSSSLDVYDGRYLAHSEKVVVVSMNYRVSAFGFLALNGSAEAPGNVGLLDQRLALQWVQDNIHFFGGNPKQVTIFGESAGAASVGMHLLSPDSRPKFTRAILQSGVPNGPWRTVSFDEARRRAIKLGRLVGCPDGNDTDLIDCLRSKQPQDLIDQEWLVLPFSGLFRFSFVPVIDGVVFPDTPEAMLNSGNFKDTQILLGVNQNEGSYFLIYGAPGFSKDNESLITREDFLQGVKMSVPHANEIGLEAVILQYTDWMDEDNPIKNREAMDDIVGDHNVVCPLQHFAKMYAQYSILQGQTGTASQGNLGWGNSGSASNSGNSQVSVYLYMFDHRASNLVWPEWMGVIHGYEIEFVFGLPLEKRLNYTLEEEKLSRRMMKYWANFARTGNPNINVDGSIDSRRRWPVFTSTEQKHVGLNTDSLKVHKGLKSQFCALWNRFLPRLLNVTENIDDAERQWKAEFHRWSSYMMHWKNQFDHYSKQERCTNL
Details: not given
The procedure, abridged: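 Ellman colorimetric assay. Enzyme 0.125 U preincubated 2 min at 37 °C with test samples and DTNB 0.3 mM in 0.1 M phosphate buffer, pH 8.0. Reaction started with 0.5 mM […]. Absorbance followed at 412 nm over time. IC50 taken from dose-response curves of at least four concentrations spanning 0-90% inhibition.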
`CCCN1CCc2c(c(O)c(OC)c3c2ccc2cc(O)c(OC)cc23)C1`: the pIC50 was 5.14.
On the same count and under the same terms, the figure for `CCC[N+]1(C)CCc2c(c(O)c(OC)c3c2ccc2cc(O)c(OC)cc23)C1` (stereo not given) is 5.55; for `CCCNCCc1cc(O)c(OC)c2c1ccc1cc(O)c(OC)cc12` it is 3.97.
Consider `CCCCNCCc1cc(O)c(OC)c2c1ccc1cc(O)c(OC)cc12`, for which the pIC50 was 3.96.
On to `COc1cc2c(ccc3c(CCNCC(C)C)cc(O)c(OC)c32)cc1O`, for which the pIC50 is 4.21.
On the same count and under the same terms, the figure for `COc1cc2c(ccc3c(CCNC(C)C)cc(O)c(OC)c32)cc1O` is 4.14; for `COc1cc2c(ccc3c4c(c(O)c(OC)c32)CN(Cc2ccccc2)CC4)cc1O` it is 4.97; for `CCCCN1CCc2c(c(O)c(OC)c3c2ccc2cc(O)c(OC)cc23)C1` it is 5.11.
The same measure, in the same setting: as for `C=CCN1CCc2c(c(O)c(OC)c3c2ccc2cc(O)c(OC)cc23)C1`, the figure is 4.80; as for `CCNCCc1cc(O)c(OC)c2c1ccc1cc(O)c(OC)cc12`, 4.57; as for `COc1cc2c(ccc3c4c(c(O)c(OC)c32)CN(C(C)C)CC4)cc1O`, 5.17.
The molecule `COc1cc2c(ccc3c4c(c(O)c(OC)c32)CN(CC(C)C)CC4)cc1O` gave a pIC50 of 5.19.
Consider `CCN1CCc2c(c(O)c(OC)c3c2ccc2cc(O)c(OC)cc23)C1`, for which the pIC50 is 4.84.
The same measure, in the same setting: the figure for `COc1cc2c(ccc3c4c(c(O)c(OC)c32)CN(C)CC4)cc1O` [LITEBAMINE] is 4.66.
